We go through four compounds from ChEMBL document CHEMBL1141839, “Antifungal jujubogenin saponins from Colubrina retusa” (1999).

Assay [1] has as its system Candida albicans. Description: Antifungal activity against Candida albicans after 24 hrs. It is filed as functional. Summed up:
(§1)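 Modified NCCLS broth microdilution in 96-well format. C. albicans grown in SDB to the desired density and seeded into wells. Pure compounds tested at final 50, 10 and 2 μg/mL. Incubated 24 h at 37 °C, with growth scored at each level. MIC is the lowest tested concentration with no growth. Amphotericin B served as positive control.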

In assay [2] the test system is Cryptococcus neoformans. Description: Antifungal activity against Cryptococcus neoformans after 48 hrs. The assay is classed as functional. The gist of the method:
(§2)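 C. neoformans grown in Mycophil broth to the desired density, then seeded into 96-well plates (modified NCCLS microdilution). Pure compounds added at final 50, 10 and 2 μg/mL. Incubation 48 h, 30 °C, with growth assessed per concentration. MIC is the lowest tested level showing no growth. Amphotericin B positive control.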

The subject of assay [3] is Aspergillus fumigatus. Description: Antifungal activity against Aspergillus fumigatus after 48 hrs. It is filed as functional. Summed up: (§3)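 A. fumigatus spores gently scraped from fungal growth and used as inoculum in a 96-well adaptation of the NCCLS protocol. Pure compounds at final 50, 10 and 2 μg/mL. Incubated 48 h at 30 °C, with growth read at each concentration. MIC is the lowest tested concentration without growth. Amphotericin B positive control.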

The subject of assay [4] is Candida albicans. The experiment in a line: Antifungal activity against Candida albicans at 2 ug/mL after 24 hrs. The assay is classed as functional, organism-based. Summed up:
as §1

The subject of assay [5] is Cryptococcus neoformans. The experiment in a line: Antifungal activity against Cryptococcus neoformans at 2 ug/mL after 48 hrs. It is filed as functional, organism-based. Summed up: as §2
For assay [6], the system named is Aspergillus fumigatus. Description: Antifungal activity against Aspergillus fumigatus at 2 ug/mL after 48 hrs. The assay is classed as functional, organism-based. The gist of the method: as §3

What is called MIC is the lowest concentration that inhibits growth of the organism.

Molecules are shown by their SMILES. In brackets after ≈: the same amount, converted by molar mass. Activity calls are given as the source filed them. The calls are words filed in the database; no cut-off is given here.

Consider `CC(C)=C[C@H]1C[C@](C)(O)[C@@H]2[C@H]3CC[C@@H]4[C@@]5(C)CC[C@H](O[C@@H]6OC[C@H](O)[C@H](O[C@@H]7O[C@H](CO)[C@@H](O)[C@H](O)[C@H]7OC(=O)/C=C/c7ccc(O)cc7)[C@H]6O[C@@H]6O[C@@H](CO)[C@H](O)[C@H]6O)C(C)(C)[C@@H]5CC[C@@]4(C)[C@@]34CO[C@@]2(C4)O1`, for which the MIC against Candida albicans [1] was over 50 mg/L; in the assay on Cryptococcus neoformans [2], 50 mg/L (≈ 47.8 µM); against Aspergillus fumigatus [3], over 50 mg/L.
`C[C@@H]1[C@H](O)[C@@H](C)/C=C/C=C/C=C/C=C/C=C/C=C/C=C/[C@H](O[C@@H]2O[C@H](C)[C@@H](O)[C@H](N)[C@@H]2O)C[C@@H]2O[C@](O)(C[C@@H](O)C[C@@H](O)[C@H](O)CC[C@@H](O)C[C@@H](O)CC(=O)O[C@H]1C)C[C@H](O)[C@H]2C(=O)O`: the result in the assay on Candida albicans [4], in the assay on Cryptococcus neoformans [5] and in the assay on Aspergillus fumigatus [6] was Active.
`CC(C)=C[C@H]1C[C@](C)(O)[C@@H]2[C@H]3CC[C@@H]4[C@@]5(C)CC[C@H](O[C@@H]6OC[C@H](O)[C@H](O[C@@H]7O[C@H](CO)[C@@H](O)[C@H](O)[C@H]7O)[C@H]6O[C@@H]6O[C@@H](COC(=O)CC(=O)O)[C@H](O)[C@H]6O)C(C)(C)[C@@H]5CC[C@@]4(C)[C@@]34CO[C@@]2(C4)O1`: the outcome in the assay with Candida albicans [1], with Cryptococcus neoformans [2] and in the assay on Aspergillus fumigatus [3] was inactive.
`CC(C)=C[C@H]1C[C@](C)(O)[C@@H]2[C@H]3CC[C@@H]4[C@@]5(C)CC[C@H](O[C@@H]6OC[C@H](O)[C@H](O[C@@H]7O[C@H](CO)[C@@H](O)[C@H](O)[C@H]7O)[C@H]6O[C@@H]6O[C@@H](CO)[C@H](O)[C@H]6O)C(C)(C)[C@@H]5CC[C@@]4(C)[C@@]34CO[C@@]2(C4)O1`: the MIC against Candida albicans [1], with Cryptococcus neoformans [2] and with Aspergillus fumigatus [3] was 50 mg/L (≈ 55.6 µM) in each case.
